# DENV2 CPE rescue – inhibitors of DENV2 cytopathic effect, primary screen, cell-based, plate reader, single concentration; DENV2-infected cells, cytopathic effect rescue; CPE inhibition, % at 9.99 µM; 350,000 tested, 1.7% active; AID 651640, 2012; in the data active means CPE inhibition above about 20%, passing the limit was not always enough; inconclusive means no clear call, values can overlap the other calls; tested in BHK-21 cells
# PglD inh – C. jejuni PglD acetyltransferase inhibitors, primary screen, biochemical, DTNB colorimetric, single point; inhibition, % at 12.5 µM; AID 602405, 2012; 360,000 tested, 0.098% active; UDP-N-acetylbacillosamine N-acetyltransferase PglD (Campylobacter jejuni); purified PglD enzyme, DTNB colorimetric CoA detection; in the data active means inhibition above about 16%, passing the limit was not always enough; inconclusive means no clear call, values can overlap the other calls
# PGC1a acetyl inh – inhibitors of PGC1a acetylation signal, primary screen, cell-based, U2OS, AlphaScreen, inhibitor mode; AlphaScreen anti-acetyl-lysine; with virally co-expressed GCN5 acetyltransferase; inhibition, % at 15.6 µM; 350,000 tested, 0.17% active; AID 651687, 2012;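 active means every replicate shows inhibition of at least 40%; inconclusive means mean inhibition at least 40% but some replicate below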
# Env fusion inh – inhibitors of HIV-1 Env-driven cell-cell fusion, primary screen, HeLa-JRFL effector, CEM21 target cells, luciferase; inhibition, % at 12.3 µM; 360,000 tested, 1.1% active;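 active means mean replicate inhibition score of at least 50 and every replicate individually at or above 50; inconclusive means only one of the two criteria met; inactive means mean below 50 and not all replicates reaching 50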
# FN deposit inh – inhibitors of fibronectin matrix deposition, primary screen, AH1F cells, Alexa488-fibronectin fluorescence, plate reader. inhibition, % at 12.6 µM. AH1F fibroblasts, overnight. 350,000 tested, 0.086% active;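 active means mean inhibition across replicates of 30% or more, regardless of how many single replicates reach that level; inconclusive means mean under 30% yet at least half of replicates reach 30%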
#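 Material: AH1F fibroblasts assembling fluorescent fibronectin matrix; amount: 10000 AH1F cells/well; medium: DMEM, 2% serum; reagent: Alexa488-fibronectin, 24 nM final in well; dosing: single compound dose, delivered by pin transfer; incubation: 1 h adhesion, overnight exposure; detection: fluorescence after three HBSS washes, excitation 485 nm, emission 525 nm; measure: fibronectin deposition inhibition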
# rRNA inh HTS – reduced GFP signal of wild-type E. coli, primary screen, bacterial rRNA inhibitor project, GFP/RFP fluorescence, OD600, single point. E. coli WT GFP vs humanized-ribosome RFP mutants, 24 h; hits give low values; DMSO median 0, no signal -100. 350,000 tested, 1.6% active. GFP signal change (wild-type ribosome), % (concentration not given with the values);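 active means significant combined selectivity score with lowered wild-type GFP, culture density cut under 30%, mutant RFP and density less affected; inactive means any of these conditions unmet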
# A number is an active result; i = inactive; ? = inconclusive; nt = not tested or not shown; ! = a repeat was not active; [ ] = dose if it differs, or a comment. Only some compounds are listed: those with a hit (about 3.5% of all), similar ones and a draw of the others.
SMILES,DENV2 CPE rescue,PglD inh,PGC1a acetyl inh,Env fusion inh,FN deposit inh,rRNA inh HTS
O=C(N[C@H]1CC[C@H](CCn2cc(C3CC3)nn2)O[C@H]1CO)c1cccnc1,i,i,i,i,i,i
C[C@H](CO)N1C[C@H](C)[C@@H](CN(C)Cc2ccc(C(=O)O)cc2)Oc2ccc(NC(=O)Nc3cccc4ccccc34)cc2CC1=O,76.5,i,i,nt,i,i
CC(=O)N(C)C[C@@H]1Oc2ncc(C#CCc3ccccc3)cc2C(=O)N([C@@H](C)CO)C[C@@H]1C,?,i,i,i,i,i
CN1C(=O)C2(c3ccccc31)N(C)CC(c1ccccc1)C21SC(=S)N(Cc2ccco2)C1=O (centres undefined),nt,i,i,79.7,i,nt
CC(=O)c1cccc(NC(=O)C2=CC(c3cccs3)=NS(=O)(=O)N2C)c1,i,i,i,i,i,-19.5
C[C@H](CO)N1C[C@H](C)[C@H](CN(C)Cc2ccncc2)Oc2c(NC(=O)Nc3ccccc3)cccc2C1=O,i,i,i,nt,nt,i
O=S(=O)(c1ccc(Cl)cc1)N1CCCC(c2nc(-c3ccc(F)cc3)no2)C1 (centres undefined),i,i,i,i,i,i
CCOC(=O)[C@@H]1[C@H]2COc3ccc(Br)cc3[C@@H]2N2C(=O)N(c3ccc(Cl)cc3)C(=O)[C@@]12C,?,i,i,66.7,i,i
CCCNC(=O)C[C@H]1CC[C@H]2[C@@H](COc3ccc(NC(=O)NCC)cc3C(=O)N2C)O1,i,i,i,i,i,i
CC(C)(C)NC(=O)C(c1ccc(-c2ccccc2)cc1)N(C[C@H]1CC[C@@H]([C@@H]2CC[C@H](CO)O2)O1)C(=O)c1ccc(-c2ccccc2)cc1 (some centres undefined),nt,i,i,nt,nt,nt
Cc1cc(C2=NNC(=NC3CC3)SC2)c(C)n1-c1c(C)n(C)n(-c2ccccc2)c1=O,nt,nt,nt,i,i,nt
CCOC(=O)c1csc(NC(=O)CCSc2ccccc2)n1,i,nt,i,i,nt,i
C/C(Cn1ncc(N2CCOCC2)c(Cl)c1=O)=N\O,28.6,i,i,i,i,i
C[C@@H]1CN([C@@H](C)CO)S(=O)(=O)c2ccc(-c3cccc(F)c3)cc2O[C@@H]1CN(C)S(=O)(=O)c1ccc(F)cc1,i,i,i,59[16.7 µM],i,i
Cc1ccc(S(=O)(=O)N[C@H]2CC[C@H](CCn3cc(C4CCCCC4)nn3)O[C@H]2CO)cc1,i,i,i,i,i,i
C[C@@H](NC(=O)C[C@@H]1CC[C@H]2[C@@H](COC[C@@H](O)CN2C(=O)Nc2cc(Cl)cc(Cl)c2)O1)c1ccccc1,i,i,i,nt,i,i
CN(C)C(CNC(=O)c1c(F)cccc1Cl)c1ccco1 (centres undefined),21.2,i,nt,i,i,i
C[C@H](CO)N1C[C@H](C)[C@H](CN(C)C(=O)Nc2ccccc2)Oc2ncc(-c3ccccc3)cc2C1=O,i,i,i,i,nt,i
C[C@@H]1CN([C@H](C)CO)C(=O)Cc2cc(NC(=O)Cc3cn(C)c4ccccc34)ccc2O[C@H]1CN(C)C(=O)NC1CCCCC1,i,i,i,nt,nt,i
CCc1ccc(/C=C2/SC(N3CCOCC3)=NC2=O)cc1,i,nt,i,i,i,-19.2
CCCNC(=O)N1[C@H](C#N)[C@H](c2ccc(-c3cccc(OC)c3)cc2)[C@H]1CO,58,i,i,i,i,i
Cc1cccc(S(=O)(=O)N2C[C@@H]3[C@H](c4ccccc42)[C@H](CO)N3Cc2cccnc2)c1,i,i,i,nt,nt,i
CC(=O)NC(c1cc(Cl)c2ccccc2c1O)C(C)C (centres undefined),nt,i,nt,i,i,i
CCC(=O)Nc1ccc2c(c1)OC[C@@H](C)N(C(=O)c1ccccc1F)C[C@H](C)[C@@H](OC)CN(C)C2=O,i,i,nt,i,i,i
C[C@H]1CN([C@@H](C)CO)C(=O)c2cc(NC(=O)c3ccncc3)ccc2O[C@H]1CN(C)S(=O)(=O)c1cccs1,i,i,i,nt,i,i
SMILES,DENV2 CPE rescue,PglD inh,PGC1a acetyl inh,Env fusion inh,FN deposit inh,rRNA inh HTS
CC(C)(C)NC(=O)c1ccc(Sc2ccccc2)c([N+](=O)[O-])c1,nt,nt,81,nt,nt,nt
C[C@H]1CCCCO[C@H](CN(C)Cc2ccc3c(c2)OCO3)[C@@H](C)CN([C@@H](C)CO)C(=O)c2cc(NS(=O)(=O)c3cccs3)ccc2O1,41!,i,i,i,nt,i
N#C[C@@H]1[C@@H](c2ccc(-c3ccc(F)cc3)cc2)[C@@H](CO)N1S(=O)(=O)Cc1ccccc1,i,i,i,i,i,i
Cc1ccc(/C=C2/CNC/C(=C/c3ccc(C)cc3)C2=O)cc1,i,nt,74.2,66.1,i,i
O=C(C[C@H]1CC[C@H]2[C@@H](COC[C@@H](O)CN2C(=O)Nc2cc(Cl)cc(Cl)c2)O1)N1CCOCC1,nt,i,i,i,i,-26.6
O=C(C[C@H]1CC[C@H]2NC[C@H](O)COC[C@@H]2O1)NCCc1ccccc1,36,i,i,nt,i,i
CN1C(C(=O)NCc2ccc(OC(F)(F)F)cc2)CC2Cn3c(nc4ccccc43)C21 (centres undefined),32,i,i,i,i,i
O=C(N/N=C/c1ccncc1)c1ccc(COc2cccc3cccnc23)cc1,i,i,i,i,nt,-28.0
Cc1nc(N(C)C)c2sc(=S)n(-c3ccccc3)c2n1,nt,i,i,i,i,i
Cc1ccc(N(C)C(=O)N2CCN(S(=O)(=O)c3ccc(C)cc3)CC2)cc1,59,i,i,i,i,i
Cc1ccc(S(=O)(=O)Nc2ccc3c(c2)CC(=O)N([C@H](C)CO)C[C@@H](C)[C@H](CN(C)S(=O)(=O)c2cn(C)cn2)O3)cc1,i,i,i,i,nt,i
CNC[C@@H]1Oc2ccc(N(C)C)cc2CC(=O)N(C)C[C@H]1C,nt,nt,nt,nt,i,i
COc1cccc(CNC(=O)C[C@@H]2C=C[C@@H](NS(=O)(=O)c3ccccc3OC)[C@@H](CO)O2)c1,i,i,i,i,nt,i
CC(=O)Nc1cccc(-c2ccnc3c2CC(C)(C(=O)Nc2cccc(C(F)(F)F)c2)O3)c1 (centres undefined),i,i,i,i,30,i
COc1ccc2c3c([nH]c2c1)[C@@H](CO)N(C(=O)Nc1c(C)noc1C)CC31CCN(CC2CC2)CC1,i,nt,nt,nt,nt,i

# High-throughput results deposited in PubChem by Broad Institute.
